The values below come from ChEMBL document CHEMBL5576142, “Exploring 2-Sulfonylpyrimidine Warheads as Acrylamide Surrogates for Targeted Covalent Inhibition: A BTK Story” (J Med Chem, 2024).

Data set [1] addresses T1, Tyrosine-protein kinase BTK (Homo sapiens, UniProt Q06187). The note with it: OCILY7, dose 500.0 nM, time 1.0 hrs.
Data set [2] concerns TMD8. The data set is described as follows: Induction of apoptosis in human TMD8 cells assessed as early apoptotic cells at 10 nM incubated for 72 hrs by Annexin-V/PI staining based flow cytometry (reference value: 4.8 %). The data set is classed as functional.
Data set [3] deals with TMD8. The data set is described as follows: Induction of apoptosis in human TMD8 cells assessed as viable cells at 1000 nM incubated for 72 hrs by Annexin-V/PI staining based flow cytometry (reference value: 66 %). The data set is classed as functional. The note with it: read-out: Activity. For orientation: In flow cytometry, cells or beads pass a laser one at a time.
For data set [4], the system named is TMD8. The data set is described as follows: Induction of apoptosis in human TMD8 cells assessed as early apoptotic cells at 1000 nM incubated for 72 hrs by Annexin-V/PI staining based flow cytometry (reference value: 4.8 %). The data set is classed as functional.
Data set [5] has as its system Epidermal growth factor receptor (Homo sapiens), P00533 [L861Q]. The data set is described as follows: Inhibition of EGFR L861Q mutant (unknown origin) expressed in expressed in Escherichia coli BL21 at 1 uM incubated for 1 hr by Eurofins-KinomeScan assay relative to control.
Data set [6] concerns TMD8. Kind of data set: Induction of apoptosis in human TMD8 cells assessed as late apoptotic cells at 100 nM incubated for 72 hrs by Annexin-V/PI staining based flow cytometry (reference value: 25.4 %). It counts as functional.
Data set [7] concerns the target T1, Tyrosine-protein kinase BTK. Kind of data set: Inhibition of BTK in anti-IgM induced human OCILY7 cells assessed as increase in calcium flux at 250 nM incubated for […] followed by anti-IgM and Pluronic F127 stimulation measured after […] by Fluo-3 AM based flow cytometry. It counts as cell-based. The settings on record: time 5.0 hrs. (In general: Calcium flux is commonly read through the fluorescence of an indicator in the cells.)

Data set [8] has as its system TMD8. The data set is described as follows: Induction of pyroptosis in human TMD8 cells assessed as upregulation of TLR8 gene expression at 1 uM incubated for 8 hrs by RNA-sequencing analysis. The data set is classed as functional, cell-based. In short, it runs like this: (§1)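 TMD8 cells (RPMI-1640, 10% FBS, glutamine) exposed to compound at 1 μM or DMSO for 8 h. Total RNA extracted and analysed by RNA-seq. Differential expression called against DMSO at FDR < 0.01 with |log2FC| > 0.5.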

The target of data set [9] is T1, Tyrosine-protein kinase BTK. The settings on record: OCILY7, dose 500.0 nM, time 1.0 hrs. The source holds these as a separate data set.
Data set [10] has as its system TMD8. The data set is described as follows: Induction of apoptosis in human TMD8 cells assessed as necrotic cells at 10 nM incubated for 72 hrs by Annexin-V/PI staining based flow cytometry (reference value: 3 %). The data set is classed as functional.
Data set [11] deals with TMD8. Kind of data set: Induction of necroptosis in human TMD8 cells assessed as upregulation of RIPK1 gene expression at 1 uM incubated for 8 hrs by RNA-sequencing analysis. The data set is classed as functional, cell-based. The method, boiled down:
as §1

Data set [12] has as its system TMD8. The data set is described as follows: Induction of apoptosis in human TMD8 cells assessed as necrotic cells at 1000 nM incubated for 72 hrs by Annexin-V/PI staining based flow cytometry (reference value: 3 %). The data set is classed as functional.
The subject of data set [13] is TMD8. The data set is described as follows: Induction of necroptosis in human TMD8 cells assessed as upregulation of TNFSF10 gene expression at 1 uM incubated for 8 hrs by RNA-sequencing analysis. The data set is classed as functional, cell-based. In short, it runs like this: as §1
The target in data set [14] is T1, Tyrosine-protein kinase BTK. Kind of data set: Inhibition of NanoLuc fused BTK (unknown origin) transiently transfected in HEK293 cells incubated for 1 hr by NanoBRET assay. It counts as cell-based. In general terms: BRET reads energy transfer from a luciferase to a nearby fluorophore.
The test system of data set [15] is TMD8. Kind of data set: Downregulation of CYP1A1 gene expression in human TMD8 cells at 1 uM incubated for 8 hrs by RNA-sequencing analysis. The data set is classed as functional, cell-based. In short, it runs like this:
as §1

The target of data set [16] is T1, Tyrosine-protein kinase BTK. The settings on record: OCILY7, dose 500.0 nM, time 1.0 hrs. The source holds these as a separate data set.
In data set [17] the test system is TMD8. Kind of data set: Induction of necroptosis in human TMD8 cells assessed as upregulation of TRPM7 gene expression at 1 uM incubated for 8 hrs by RNA-sequencing analysis. The data set is classed as functional, cell-based. In short, it runs like this: as §1
The test system of data set [18] is TMD8. Kind of data set: Induction of apoptosis in human TMD8 cells assessed as late apoptotic cells at 10 nM incubated for 72 hrs by Annexin-V/PI staining based flow cytometry (reference value: 25.4 %). The data set is classed as functional.
Data set [19] addresses T1, Tyrosine-protein kinase BTK. The settings on record: OCILY7, dose 500.0 nM, time 1.0 hrs. The source holds these as a separate data set.
For data set [20], the system named is TMD8. Kind of data set: Induction of pyroptosis in human TMD8 cells assessed as upregulation of TLR4 gene expression at 1 uM incubated for 8 hrs by RNA-sequencing analysis. The data set is classed as functional, cell-based. The method, boiled down: as §1
Data set [21] has as its system Epidermal growth factor receptor (Homo sapiens), P00533 [T790M]. The data set is described as follows: Inhibition of EGFR T790M mutant (unknown origin) expressed in expressed in Escherichia coli BL21 at 1 uM incubated for 1 hr by Eurofins-KinomeScan assay relative to control.
Data set [22] relates to TMD8. The data set is described as follows: Induction of pyroptosis in human TMD8 cells assessed as upregulation of NLRP7 gene expression at 1 uM incubated for 8 hrs by RNA-sequencing analysis. The data set is classed as functional, cell-based. The method, boiled down: as §1
For data set [23], the system named is TMD8. Kind of data set: Induction of apoptosis in human TMD8 cells assessed as necrotic cells at 100 nM incubated for 72 hrs by Annexin-V/PI staining based flow cytometry (reference value: 3 %). The data set is classed as functional.
The target of data set [24] is T1, Tyrosine-protein kinase BTK. The settings on record: OCILY7, dose 500.0 nM, time 1.0 hrs. This is another data set of the same source.
For data set [25], the system named is Epidermal growth factor receptor (Homo sapiens), P00533 [G719C]. Kind of data set: Inhibition of EGFR G719C mutant (unknown origin) expressed in expressed in Escherichia coli BL21 at 1 uM incubated for 1 hr by Eurofins-KinomeScan assay relative to control.
Sequence of Epidermal growth factor receptor (Homo sapiens), P00533 [G719C] (P00533 whole entry G719C): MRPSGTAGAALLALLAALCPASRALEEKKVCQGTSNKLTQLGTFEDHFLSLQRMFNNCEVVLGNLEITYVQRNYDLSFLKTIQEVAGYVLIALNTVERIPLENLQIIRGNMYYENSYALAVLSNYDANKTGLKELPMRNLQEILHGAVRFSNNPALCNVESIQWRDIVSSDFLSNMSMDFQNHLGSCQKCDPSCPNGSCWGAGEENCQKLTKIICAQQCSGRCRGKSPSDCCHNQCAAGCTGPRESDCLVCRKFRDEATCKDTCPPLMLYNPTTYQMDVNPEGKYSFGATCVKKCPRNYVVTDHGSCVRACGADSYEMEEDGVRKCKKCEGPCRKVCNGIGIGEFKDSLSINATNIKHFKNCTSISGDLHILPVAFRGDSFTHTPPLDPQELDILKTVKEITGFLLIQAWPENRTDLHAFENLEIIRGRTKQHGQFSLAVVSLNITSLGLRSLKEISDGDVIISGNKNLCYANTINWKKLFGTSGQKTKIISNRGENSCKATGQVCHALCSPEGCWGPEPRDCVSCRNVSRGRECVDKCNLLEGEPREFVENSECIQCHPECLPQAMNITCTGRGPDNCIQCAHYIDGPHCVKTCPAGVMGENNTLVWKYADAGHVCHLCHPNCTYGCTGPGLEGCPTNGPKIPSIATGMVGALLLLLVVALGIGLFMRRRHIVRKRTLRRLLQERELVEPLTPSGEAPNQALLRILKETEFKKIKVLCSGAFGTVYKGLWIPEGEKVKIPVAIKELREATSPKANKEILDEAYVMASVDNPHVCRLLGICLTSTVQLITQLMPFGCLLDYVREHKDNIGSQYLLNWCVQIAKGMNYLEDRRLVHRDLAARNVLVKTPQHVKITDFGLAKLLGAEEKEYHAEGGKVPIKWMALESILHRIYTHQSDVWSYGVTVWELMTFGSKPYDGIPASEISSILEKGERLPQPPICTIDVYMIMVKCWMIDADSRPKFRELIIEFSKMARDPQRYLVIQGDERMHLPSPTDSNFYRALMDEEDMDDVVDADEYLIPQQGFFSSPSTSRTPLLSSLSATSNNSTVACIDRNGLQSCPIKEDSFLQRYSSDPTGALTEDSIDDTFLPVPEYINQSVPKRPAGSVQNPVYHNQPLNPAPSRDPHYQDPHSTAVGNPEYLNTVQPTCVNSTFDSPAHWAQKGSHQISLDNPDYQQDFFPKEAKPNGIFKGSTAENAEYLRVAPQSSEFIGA
Data set [26] concerns TMD8. Kind of data set: Induction of necroptosis in human TMD8 cells assessed as upregulation of TLR4 gene expression at 1 uM incubated for 8 hrs by RNA-sequencing analysis. It counts as functional, cell-based. In short, it runs like this: as §1
Data set [27] deals with Epidermal growth factor receptor (Homo sapiens), P00533 [G719S]. The data set is described as follows: Inhibition of EGFR G719S mutant (unknown origin) expressed in expressed in Escherichia coli BL21 at 1 uM incubated for 1 hr by Eurofins-KinomeScan assay relative to control.
Sequence of Epidermal growth factor receptor (Homo sapiens), P00533 [G719S] (P00533 whole entry G719S): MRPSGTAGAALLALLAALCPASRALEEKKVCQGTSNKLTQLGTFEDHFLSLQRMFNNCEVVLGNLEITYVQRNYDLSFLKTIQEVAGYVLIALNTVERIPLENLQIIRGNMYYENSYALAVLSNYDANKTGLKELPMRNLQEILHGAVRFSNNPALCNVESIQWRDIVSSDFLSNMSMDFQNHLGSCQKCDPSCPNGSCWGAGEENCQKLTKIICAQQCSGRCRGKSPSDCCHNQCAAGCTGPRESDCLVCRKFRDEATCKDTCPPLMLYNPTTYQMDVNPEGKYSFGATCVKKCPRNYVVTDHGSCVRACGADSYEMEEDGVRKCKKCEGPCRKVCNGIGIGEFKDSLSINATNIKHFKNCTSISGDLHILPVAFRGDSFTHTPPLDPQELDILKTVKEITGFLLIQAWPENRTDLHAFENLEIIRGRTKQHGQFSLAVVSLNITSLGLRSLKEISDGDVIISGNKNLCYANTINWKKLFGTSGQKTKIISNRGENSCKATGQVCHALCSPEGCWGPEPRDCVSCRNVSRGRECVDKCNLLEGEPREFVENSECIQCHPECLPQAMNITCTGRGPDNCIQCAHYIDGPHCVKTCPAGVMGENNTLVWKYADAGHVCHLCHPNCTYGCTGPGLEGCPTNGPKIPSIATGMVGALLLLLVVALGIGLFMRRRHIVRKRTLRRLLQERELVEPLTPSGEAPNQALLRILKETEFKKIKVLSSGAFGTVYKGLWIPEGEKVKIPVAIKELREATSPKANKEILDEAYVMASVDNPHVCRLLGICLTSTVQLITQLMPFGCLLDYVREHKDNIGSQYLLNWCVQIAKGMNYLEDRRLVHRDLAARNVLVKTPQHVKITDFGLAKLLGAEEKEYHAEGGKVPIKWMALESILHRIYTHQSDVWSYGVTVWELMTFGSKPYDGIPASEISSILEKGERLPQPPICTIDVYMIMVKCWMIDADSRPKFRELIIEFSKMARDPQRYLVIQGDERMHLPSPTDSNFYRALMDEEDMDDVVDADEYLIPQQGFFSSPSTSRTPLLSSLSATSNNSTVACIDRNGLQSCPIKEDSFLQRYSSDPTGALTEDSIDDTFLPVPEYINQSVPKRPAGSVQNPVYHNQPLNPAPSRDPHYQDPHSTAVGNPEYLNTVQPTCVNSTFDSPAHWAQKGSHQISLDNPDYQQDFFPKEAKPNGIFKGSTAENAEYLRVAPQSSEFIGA
Data set [28] in a line: GSH reactivity in PBS buffer at pH 7.4 assessed as pseudo-first order rate constant incubated upto 6 hrs at 20 degreeC by LC-MS analysis. The data set is classed as physicochemical. The note with it: pH 7.4, 6 h. In short, it runs like this: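 Compound at 100 μM with 1 mM GSH (10 equiv) in PBS pH 7.4, containing 100 μM 4-hydroxybenzoic acid as internal standard and 5% v/v DMSO, held at 20 °C. LC-MS traces taken every 10 min. Normalized integrals plotted against time to give a pseudo-first-order rate constant. Run in triplicate.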

Data set [29] has as its target T1, Tyrosine-protein kinase BTK. Kind of data set: Covalent inhibition of full-length BTK (unknown origin) expressed in Escherichia coli BL21 (DE3) at 100 nM incubated for 1 hr in presence of ATP by ADP-Glo kinase assay relative to control.
In data set [30] the test system is TMD8. Kind of data set: Downregulation of NFKBID gene expression in human TMD8 cells at 1 uM incubated for 8 hrs by RNA-sequencing analysis. The data set is classed as functional, cell-based. In short, it runs like this: (§2)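 TMD8 cells (RPMI-1640, 10% FBS, penicillin/streptomycin, 2 mM glutamine) exposed to compound or DMSO vehicle for 8 h; total RNA extracted for RNA-seq. Differential expression versus DMSO scored at FDR < 0.01 with log2 fold change beyond ±0.5.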

The subject of data set [31] is TMD8. Kind of data set: Downregulation of IL-10 gene expression in human TMD8 cells at 1 uM incubated for 8 hrs by RNA-sequencing analysis. The data set is classed as functional, cell-based. The method, boiled down: as §2
In data set [32] the test system is TMD8. Kind of data set: Downregulation of EGR2 gene expression in human TMD8 cells at 1 uM incubated for 8 hrs by RNA-sequencing analysis. The data set is classed as functional, cell-based. In short, it runs like this:
as §2

Data set [33] has as its system TMD8. Kind of data set: Downregulation of LTA gene expression in human TMD8 cells at 1 uM incubated for 8 hrs by RNA-sequencing analysis. The data set is classed as functional, cell-based. In short, it runs like this: as §2
In data set [34] the test system is TMD8. Kind of data set: Downregulation of CD83 gene expression in human TMD8 cells at 1 uM incubated for 8 hrs by RNA-sequencing analysis. It counts as functional, cell-based. The method, boiled down:
as §2

Data set [35] concerns TMD8. The data set is described as follows: Downregulation of NR4A1 gene expression in human TMD8 cells at 1 uM incubated for 8 hrs by RNA-sequencing analysis. The data set is classed as functional, cell-based. The method, boiled down: as §2
A short description of data set [36]: Stability in human plasma assessed as parent compound remaining incubated for 3 hrs by UPLC-MS analysis. The data set is classed as ADME, cell-free. The settings on record: read-out: Stability.
Data set [37] deals with T1, Tyrosine-protein kinase BTK.

Structures are written as SMILES. Activity calls are given as the source filed them. The calls are words filed in the database; no cut-off is given here.

Sequence of Epidermal growth factor receptor (Homo sapiens), P00533 [T790M] (P00533 whole entry T790M): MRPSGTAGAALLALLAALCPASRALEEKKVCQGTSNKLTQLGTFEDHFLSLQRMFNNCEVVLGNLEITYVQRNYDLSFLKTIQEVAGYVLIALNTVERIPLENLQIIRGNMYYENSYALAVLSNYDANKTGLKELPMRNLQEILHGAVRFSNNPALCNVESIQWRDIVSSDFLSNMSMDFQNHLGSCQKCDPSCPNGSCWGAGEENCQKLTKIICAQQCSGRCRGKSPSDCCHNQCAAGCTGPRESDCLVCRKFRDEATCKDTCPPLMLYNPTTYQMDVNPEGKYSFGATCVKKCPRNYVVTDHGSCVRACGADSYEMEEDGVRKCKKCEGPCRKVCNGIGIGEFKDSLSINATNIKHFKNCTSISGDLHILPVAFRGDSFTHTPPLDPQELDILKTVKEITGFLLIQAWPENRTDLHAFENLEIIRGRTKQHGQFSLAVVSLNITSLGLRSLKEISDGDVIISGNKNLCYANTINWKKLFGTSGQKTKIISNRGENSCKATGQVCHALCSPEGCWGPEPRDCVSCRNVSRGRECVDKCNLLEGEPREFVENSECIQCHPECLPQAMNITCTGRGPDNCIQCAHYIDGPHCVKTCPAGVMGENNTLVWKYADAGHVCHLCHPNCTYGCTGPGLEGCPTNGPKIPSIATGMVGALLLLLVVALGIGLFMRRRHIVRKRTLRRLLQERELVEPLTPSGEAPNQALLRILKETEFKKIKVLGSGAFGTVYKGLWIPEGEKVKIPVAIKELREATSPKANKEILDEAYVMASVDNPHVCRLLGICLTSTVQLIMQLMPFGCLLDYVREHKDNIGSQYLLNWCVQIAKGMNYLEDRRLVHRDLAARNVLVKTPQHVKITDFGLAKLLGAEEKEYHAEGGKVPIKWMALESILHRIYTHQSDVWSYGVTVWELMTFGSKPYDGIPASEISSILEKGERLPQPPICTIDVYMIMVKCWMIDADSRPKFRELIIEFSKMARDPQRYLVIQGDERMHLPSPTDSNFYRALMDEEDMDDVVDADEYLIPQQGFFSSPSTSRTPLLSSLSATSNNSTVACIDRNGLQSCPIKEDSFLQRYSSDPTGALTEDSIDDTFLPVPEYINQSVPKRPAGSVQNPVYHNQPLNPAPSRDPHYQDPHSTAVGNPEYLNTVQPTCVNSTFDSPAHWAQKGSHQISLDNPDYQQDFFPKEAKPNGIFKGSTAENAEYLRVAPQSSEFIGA
Sequence of Epidermal growth factor receptor (Homo sapiens), P00533 [L861Q] (P00533 whole entry L861Q): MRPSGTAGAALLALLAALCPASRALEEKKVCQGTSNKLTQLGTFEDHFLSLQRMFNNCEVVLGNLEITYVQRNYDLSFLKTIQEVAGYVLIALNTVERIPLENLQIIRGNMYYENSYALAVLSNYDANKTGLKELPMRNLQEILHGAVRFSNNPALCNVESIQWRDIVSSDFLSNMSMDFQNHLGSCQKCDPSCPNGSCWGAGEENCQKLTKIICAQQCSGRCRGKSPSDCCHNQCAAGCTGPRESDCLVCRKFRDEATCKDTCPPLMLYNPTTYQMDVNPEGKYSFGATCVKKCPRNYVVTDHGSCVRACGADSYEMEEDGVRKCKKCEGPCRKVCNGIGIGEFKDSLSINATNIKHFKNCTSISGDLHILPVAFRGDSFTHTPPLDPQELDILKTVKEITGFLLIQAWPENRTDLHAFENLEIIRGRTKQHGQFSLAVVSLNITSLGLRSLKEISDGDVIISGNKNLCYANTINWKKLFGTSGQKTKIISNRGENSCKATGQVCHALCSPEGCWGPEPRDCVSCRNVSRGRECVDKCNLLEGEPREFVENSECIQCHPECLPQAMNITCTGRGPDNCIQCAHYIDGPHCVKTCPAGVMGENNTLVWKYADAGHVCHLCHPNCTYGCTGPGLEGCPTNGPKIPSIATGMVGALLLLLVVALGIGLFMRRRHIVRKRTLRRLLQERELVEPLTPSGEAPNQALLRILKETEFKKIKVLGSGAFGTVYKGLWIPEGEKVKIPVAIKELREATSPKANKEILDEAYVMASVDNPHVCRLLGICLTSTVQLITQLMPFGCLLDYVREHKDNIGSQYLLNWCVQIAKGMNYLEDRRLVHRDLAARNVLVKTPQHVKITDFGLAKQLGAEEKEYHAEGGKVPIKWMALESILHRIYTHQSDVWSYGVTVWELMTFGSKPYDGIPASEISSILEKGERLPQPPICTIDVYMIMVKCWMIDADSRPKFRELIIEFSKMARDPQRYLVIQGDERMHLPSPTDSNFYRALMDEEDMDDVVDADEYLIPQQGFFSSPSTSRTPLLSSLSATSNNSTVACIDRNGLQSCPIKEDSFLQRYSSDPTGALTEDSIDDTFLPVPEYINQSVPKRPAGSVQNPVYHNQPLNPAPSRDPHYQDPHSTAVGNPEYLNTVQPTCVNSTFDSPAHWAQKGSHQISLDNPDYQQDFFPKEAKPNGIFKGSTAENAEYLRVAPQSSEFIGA

As to `CNC(=O)c1cnc(S(C)(=O)=O)nc1N1CCC[C@H](n2nc(-c3ccc(Oc4ccccc4)cc3)c3c(N)ncnc32)C1`, the inhibition entry in data set [1], in data set [16], in [19] and in [24] was “inactive” each time. In addition, the Activity in data set [2] worked out at 3.4%; in data set [4] it was 14.5%; in data set [6], 53%; in [10], 3.9%; in data set [12], 4.5%; in data set [18], 26.6%. In data set [23], the Activity stood at 4.6%. The viability at 1 µM in [3] came out at 14.7%. In addition, the inhibition entry in data set [5], in data set [7], in [9], in data set [21], in data set [25] and in data set [27] was “Active” in each case. Besides, the outcome in [8], in data set [11], in data set [13], in data set [15], in data set [17] and in [20] was Active. Further, the outcome in data set [22] and in data set [26] was Active. Also, in data set [14], the half-maximal inhibitory concentration (IC50) (usually the concentration needed to halve the response being measured) is 0.6 nM. Further, in [28], the K was 47 10^-5/s.
In the case of `CS(=O)(=O)c1ncc(Cl)c(C(=O)N2CCC[C@H](n3nc(-c4ccc(Oc5ccccc5)cc4)c4c(N)ncnc43)C2)n1`, the inhibition (as a rule, the relative decrease from the control value, in per cent) in data set [29] is 80%.
Take `CS(=O)(=O)c1ncc(C(=O)N2CCC[C@H](n3nc(-c4ccc(Oc5ccccc5)cc4)c4c(N)ncnc43)C2)cn1`: the inhibition in [29] was found to be 80%.
With `CS(=O)(=O)c1nccc(C(=O)N2CCC[C@H](n3nc(-c4ccc(Oc5ccccc5)cc4)c4c(N)ncnc43)C2)n1`, the inhibition in data set [29] amounted to 80%.
Turning to `CCCCS(=O)(=O)c1nccc(C(=O)N2CCC[C@H](n3nc(-c4ccc(Oc5ccccc5)cc4)c4c(N)ncnc43)C2)n1`, the inhibition in [29] is 40%.
For the compound `C=CC(=O)N1CCC[C@@H](n2nc(-c3ccc(Oc4ccccc4)cc3)c3c(N)ncnc32)C1`, the result in data set [30], in [31], in data set [32], in [33], in data set [34] and in data set [35] was Active.
`CCOC(=O)c1cnc(S(C)(=O)=O)nc1N1CCC[C@H](n2nc(-c3ccc(Oc4ccccc4)cc3)c3c(N)ncnc32)C1`: in [29], the inhibition was more than 95%. Besides, the remaining at 3 h in data set [36] was 22%. In addition, the inhibition result in data set [1], in [19] and in data set [24] was “inactive” each time. Also, the inhibition result in [5], in [9], in [21], in data set [25] and in data set [27] was “Active” in each case.
`COC(=O)c1cnc(S(C)(=O)=O)nc1N1CCC[C@H](n2nc(-c3ccc(Oc4ccccc4)cc3)c3c(N)ncnc32)C1`: the inhibition result in [1], in data set [19] and in data set [24] was “inactive” in each case. For the same compound, the inhibition entry in data set [5], in data set [9], in [21], in [25] and in [27] was “Active” each time.
For `CCCCS(=O)(=O)c1ncc(C(=O)N2CCC[C@H](n3nc(-c4ccc(Oc5ccccc5)cc4)c4c(N)ncnc43)C2)cn1`, in [29], the inhibition amounted to 40%.
In the case of `Nc1ncnc2c1c(-c1ccc(Oc3ccccc3)cc1)nn2[C@H]1CCCN(C(=O)c2cnc(S(=O)(=O)c3ccccc3)nc2)C1`, the inhibition in data set [29] was determined as 40%.
`Cc1cnc(S(C)(=O)=O)nc1N1CCC[C@H](n2nc(-c3ccc(Oc4ccccc4)cc3)c3c(N)ncnc32)C1`: the inhibition result in [1], in data set [16], in data set [19] and in data set [24] was “inactive” throughout. The inhibition result in data set [5], in data set [7], in [9], in data set [21], in data set [25] and in data set [27] was “Active” throughout. Further, in data set [37], the Kinact worked out at 0.007 s⁻¹.
